This note sets out measurements from ChEMBL document CHEMBL3271936, “Biologically oriented organic sulfur chemistry. 14. Antiinflammatory properties of some aryl sulfides, sulfoxides, and sulfones” (J Med Chem, 1976).

SMILES strings stand for the structures. Calls of active or inactive are those of the source. No cut-off for these calls is given here.

As a reminder, the inhibition in vivo is the relative decrease from the control value, in per cent. As usually defined, the ED50 is the dose at which the effect has come halfway, by size or by number of responders.

For series [1], the system named is Rattus norvegicus. The experiment in a line: Antiinflammatory activity in Holtzman rat assessed as inhibition of carrageenan-induced paw edema at 50 mg/kg, po administered at 0.5 and 2.5 hrs prior to carrageenan-challenge relative to control. The series is classed as functional. Particulars: Holtzmann. Summed up:
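Carrageenan paw-edema assay in male or female Holtzman rats (180–190 g), five per group. Compound given orally at 50 mg/kg twice, at 2.5 h and 0.5 h before carrageenan injection into the hind paw. Inhibition of edema is expressed as percent versus controls.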

The subject of series [2] is Mus musculus. The experiment in a line: Toxicity in mouse assessed as mortality at >= 0.3 g/kg, ip. Particulars: in vivo, 300 mg/kg. The series is classed as organism-based. Summed up: (§1)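 Mice dosed intraperitoneally at two dose levels, three animals per compound (rarely two). The approximate lethal range was taken as survival at the lower dose and death at the higher, in g/kg. Dose brackets were 0.1–0.3, 0.3–1.0, and >1.0.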

Series [3] deals with Rattus norvegicus. The experiment in a line: Antiinflammatory activity in Holtzman rat assessed as inhibition of UV radiation-induced erythema at 50 mg/kg, po relative to control. The series is classed as functional. The note with it: Holtzmann.
In series [4] the test system is Rattus norvegicus. The experiment in a line: Antiinflammatory activity in Holtzman rat assessed as inhibition of carrageenan-induced paw edema at 35 mg/kg, po relative to control. Particulars: Holtzmann. The series is classed as functional. (In general: In the carrageenan paw model, swelling and tenderness develop within hours.)
The subject of series [5] is Rattus norvegicus. In words: Antiinflammatory activity in specific pathogen-free Alderley Park 1 rat assessed as inhibition of adjuvant-induced swelling at 25 mg/kg/day, po treated for 2 days prior to adjuvant-challenge followed by compound administration for 18 days. In kind it is functional, organism-based. Summed up: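 Adjuvant arthritis assay in rats. Oral dosing at 25 mg/kg per day begins 2 days before adjuvant and continues 18 days after it, for 20 days in total.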

Series [6] concerns Rattus norvegicus. In words: Antiinflammatory activity in po dosed Holtzman rat assessed as inhibition of UV radiation-induced erythema. In kind it is functional. The note with it: Holtzmann.
In series [7] the test system is Mus musculus. In words: Antiinflammatory activity in mouse assessed as inhibition of carrageenan-induced edema at 30 mg/kg relative to control. The series is classed as functional.
Series [8] has as its system Mus musculus. The experiment in a line: Toxicity in mouse assessed as mortality up to 0.3 g/kg, ip. In kind it is organism-based. The note with it: in vivo, 300 mg/kg. Summed up:
as §1

Series [9] deals with Rattus norvegicus. In words: Antiinflammatory activity in Holtzman rat assessed as inhibition of UV radiation-induced erythema at 25 mg/kg, po relative to control. The series is classed as functional. Particulars: Holtzmann.

Regarding `O=C(O)c1ccccc1[S+]([O-])c1cccc(C(F)(F)F)c1` (configuration not stated), the inhibition in vivo at 50 mg/kg was found to be 4% in series [1] and 2% in series [3]. The Activity entry in series [2] is “Toxic”.
For the compound `Cc1cccc([S+]([O-])c2ccccc2C(=O)O)c1C` (configuration not stated), the figures for the inhibition in vivo at 50 mg/kg in series [1] and in [3] were 15% and 0%, respectively.
Turning to `Cc1cccc(Sc2ccccc2C(=O)O)c1C`, the inhibition in vivo at 50 mg/kg in series [1] is 15%; in series [3], 26%. Moreover, in [2], the Activity result is recorded as “Toxic”.
As for `O=C(O)c1ccccc1S(=O)(=O)c1cccc(C(F)(F)F)c1`, the Activity result in series [2] is “Toxic”. The inhibition in vivo at 50 mg/kg in series [3] is 23%. For the same compound, the inhibition in vivo at 35 mg/kg in series [4] was determined as 6%.
Take `CC(C(=O)O)c1ccccc1[S+]([O-])c1ccccc1` (configuration not stated): the values for the inhibition in vivo at 50 mg/kg in [1] and in series [3] were 8% and 7%, respectively.
As to `O=C(O)Cc1ccccc1Sc1ccccc1`, the values for the inhibition in vivo at 50 mg/kg in series [1] and in series [3] were 23% and 51%, respectively. Also, the Activity entry in [2] is “Toxic”. Besides, the inhibition result in series [5] is “inactive”.
`O=C(O)c1ccccc1[S+]([O-])c1ccccc1` (configuration not stated): the inhibition in vivo at 50 mg/kg in [1] worked out at 19%; in series [3], 0%. Also, the Activity result in [2] is on record as “Toxic”.
Turning to `CCCCC1C(=O)N(c2ccccc2)N(c2ccccc2)C1=O` [PHENYLBUTAZONE], the ED50 in series [6] was 5 mg/kg. Also, the inhibition in vivo at 50 mg/kg in series [1] stood at 50%.
Consider `O=C(O)Cc1ccccc1[S+]([O-])c1ccccc1` (configuration not stated), for which the inhibition in vivo at 50 mg/kg amounted to 30% in [1] and 23% in series [3]. In addition, in series [2], the Activity result is given as “Toxic”. Further, the inhibition result in [5] is “inactive”.
As for `Cc1cccc(S(=O)(=O)c2ccccc2C(=O)O)c1C`, the figures for the inhibition in vivo at 50 mg/kg in series [1] and in series [3] were 0% and 27%, respectively. For the same compound, the Activity result in series [2] is “Toxic”.
Regarding `NCCSSc1ccccc1C(=O)O`, the inhibition in vivo at 30 mg/kg in series [7] amounted to 40%.
Take `O=C(O)c1ccccc1Sc1cccc(C(F)(F)F)c1`: the inhibition in vivo at 50 mg/kg in [1] stood at 18%; in series [3] it was 43%. For the same compound, the Activity result in [8] is reported as “Non-toxic”. Besides, in [9], the inhibition in vivo at 25 mg/kg was 0%.
As to `CC(=O)Oc1ccccc1C(=O)O` [ASPIRIN], the inhibition in vivo at 50 mg/kg was less than 20% in series [1] and 50% in series [3].
Consider `O=C(O)c1ccccc1S(=O)(=O)c1ccccc1`, for which the inhibition in vivo at 50 mg/kg in series [1] came to 15%; in series [3], 0%. Also, in series [2], the Activity result was “Toxic”.
The like results for `CC(C(=O)O)c1ccccc1Sc1ccccc1` (configuration not stated) were, in that order, 14%, 33% and “Toxic”.
